Assay outcomes deposited in PubChem by several laboratories.
SENP1 FRET inh = SENP1 (human) catalytic domain inhibition | Q9P0U3 | recombinant SENP1 catalytic domain, CyPet-SUMO1-YPet FRET cleavage | inhibition, % at 10 µM | 0.21% of 360,000 active | AID 624204;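 active means inhibition at least 30% at 10 µM, raw YFP signal under a set limit, fluorescence ratio 0.5 to 1.5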
Target sequence (Q9P0U3 419-644 limits assumed): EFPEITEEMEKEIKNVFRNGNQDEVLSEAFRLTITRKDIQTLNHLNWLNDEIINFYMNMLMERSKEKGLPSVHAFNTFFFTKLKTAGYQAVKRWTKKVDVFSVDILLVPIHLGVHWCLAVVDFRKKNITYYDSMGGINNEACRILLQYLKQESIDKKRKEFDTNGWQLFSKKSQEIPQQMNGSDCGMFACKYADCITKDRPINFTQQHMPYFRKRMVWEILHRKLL
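Test system: human SENP1 catalytic domain; medium: Tris pH 8 buffer plus EDTA, NaCl, BME, BSA, NP40, catalase; incubation: 50 min reaction at room temperature; technique: FRET, CFP and YFP emission; controls: no-enzyme low control and enzyme-plus-DMSO high control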
SENP8 block-1 = inhibitors of human SENP8 protease. 0.64% of 360,000 active. recombinant SENP8, Nedd8 substrate fluorescence. AID 602440. inhibition, % at 20 µM; in the data active means inhibition mostly above about 40%, no sharp cut-off; inactive means mostly below about 27%
Platelet DG rel = modulates dense granule release in human platelets. inhibition, %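 (compounds screened at 7.5 µM in platelet-rich plasma)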. human platelet-rich plasma, SFLLRN dense granule ATP release, luminescence. AID 1663. 0.22% of 300,000 active;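 active means mean replicate score, as percent of positive control, at or above 50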
SENP8 block-2 = SENP8 protease inhibition | purified SENP8, Z-RLRGG-aminoluciferin cleavage, luminescence | Q96LD8 | inhibition, % at 10 µM | 1.2% of 330,000 active; in the data active means inhibition above about 50%
SENP7 block = SENP7 protease inhibition | recombinant SENP7, Z-RLRGG-aminoluciferin luminescence, 40 min | inhibition, % at 5 µM | 1.5% of 330,000 active;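 active means inhibition above about 50% at the single test dose, limit read from the data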
SENP6 block = blocks the human protease SENP6; 1.8% of 330,000 active; Q9GZR1; Recombinant SENP6 catalytic domain, aminoluciferin luminescence; inhibition, % at 10 µM;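 active means inhibition above about 50% at the single tested dose, limit read from the data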
SENP8 conf = human SENP8 inhibition, confirmed; shares compounds with SENP7 block; Recombinant SENP8, Z-RLRGG-aminoluciferin luminescence, 60 min; inhibition, % at 12.5 µM; 40% of 6,200 active;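 active means mean inhibition across replicates above about 50%, limit read from the data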
SENP6 confirm = human SENP6 inhibition, confirmed. shares compounds with SENP7 block. recombinant SENP6, Z-RLRGG-aminoluciferin luminescence. inhibition, % at 12.5 µM. 58% of 6,200 active. AID 488915
SENP7 conf = human SENP7 inhibition, confirmed. AID 488917. 69% of 6,200 active. inhibition, % at 12.5 µM. shares compounds with SENP7 block. recombinant SENP7, Z-RLRGG-aminoluciferin luminescence, 40 min
Casp3 SENP sel = caspase-3 inhibition (SENP selectivity assay) | shares compounds with SENP7 block | purified caspase-3, Z-DEVD-aminoluciferin luminescence, 60 min | inhibition, % at 12.5 µM | 60% of 6,200 active;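 active means mean inhibition above about 50%, limit read from the data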
Target sequence (P42574 28-227 limits assumed): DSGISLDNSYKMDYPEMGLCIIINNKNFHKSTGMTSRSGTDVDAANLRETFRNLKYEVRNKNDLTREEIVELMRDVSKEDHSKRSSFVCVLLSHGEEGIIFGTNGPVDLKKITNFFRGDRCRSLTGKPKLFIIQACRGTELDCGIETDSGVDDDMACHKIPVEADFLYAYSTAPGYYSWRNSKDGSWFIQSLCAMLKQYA
Luc interf = interferes with luciferase luminescence in SENP counter-screen; shares compounds with SENP7 block; inhibition, % at 12.5 µM; AID 488919; Pre-incubated SENP8/Z-RLRGG-aminoluciferin, luciferase luminescence interference; 39% of 6,200 active;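 active means mean inhibition above about 50% when retested at one dose, limit read from the data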
A number is an active result; 0 = inactive; - = not tested or not shown; ! = a repeat was not active. Only some compounds are listed: those with a hit (about 2.6% of all), similar ones and a draw of the others.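 How the source made its calls, unless noted: active means mean inhibition above about 50% in the one-dose retest (limit read from the data); inactive means the rest.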

SMILES	SENP1 FRET inh	SENP8 block-1	Platelet DG rel	SENP8 block-2	SENP7 block	SENP6 block	SENP8 conf	SENP6 confirm	SENP7 conf	Casp3 SENP sel	Luc interf
C[C@H](CO)N1C[C@H](C)[C@@H](CN(C)S(C)(=O)=O)Oc2c(NC(=O)Nc3ccc(C(F)(F)F)cc3)cccc2C1=O	0	0	-	0	0	0	-	-	-	-	-
N/C(=N\OCc1ccccc1)c1nonc1N	0	0	0	55	69	61	62	61	89	83	72
CN(C)C1(CNC(=O)C2CCC(=O)N(Cc3ccc(Cl)cc3)C2)CCCCC1 (centres undefined)	0	0	0	0	0	0	-	-	-	-	-
CC(=O)Oc1ccccc1-c1nc(/C=C/c2ccccc2)no1	0	0	0	0	70	61	0	0	0	0	0
COc1cc(/C=C2/SC(=O)NC2=O)ccc1OC(=O)c1ccco1	0	0	0	82	85	88	58	74	0	61	0
COC(=O)CCC(=O)OC1(C)C(=O)C2=CN(CCCCO)C(c3ccc(OC)cc3)=CC2=C(Br)C1=O (centres undefined)	-	-	0	0	0	0	-	-	-	-	-
Cc1ccc(NC(=O)C(=O)c2c[nH]c3ccccc23)cc1	0	0	0	0	70	66	52	0	87	0	0
Clc1ccccc1CONc1ncnc2nonc12	0	0	0	0	0	61.7	0	0	71.3	53.4	60.9
Cc1nc(C2COc3ccccc3O2)sc1C(=O)O (centres undefined)	0	0	0	83.5	79.8	88.0	89.9	90.6	99.4	96.7	88.1
O=C(CCCCl)Nc1nc(-c2ccc3c(c2)OCCO3)cs1	0	0	0	0	0	0	-	-	-	-	-
O=C(Nc1nc2c(F)c(F)c(F)cc2s1)c1ccco1	0	0	0	53	0	68	0	0	78	52	0
Cc1ccnc2nc(C(=O)Nc3ccc4c(c3)OCO4)nn12	0	0	0	57	0	67	0	63	53	90	0
CCOc1ccc(-c2nc(CSCC(=O)NC3CCN(Cc4ccccc4)CC3)c(C)o2)cc1	0	0	-	-	-	-	-	-	-	-	-
NC(=O)c1ccc(-c2noc(-c3cccc(Cl)c3)n2)cc1	0	0	-	0	58.2	0	0	0	0	0	0
CC(C)OC(=O)CSc1ncnc2c1cnn2-c1ccccc1	0	0	0	0	52	0	0	0	0	0	0
CCCC(=O)N(c1ccccc1)C1C=CS(=O)(=O)C1 (centres undefined)	0	0	0	0	0	0	-	-	-	-	-
Cc1ccc(NC(=O)N2CCCc3ccccc32)cc1	0	0	0	0	0	0	-	-	-	-	-
CN(C)c1ccc(-c2cc3ccccc3c(=O)o2)cc1	0	0	-	84.4	65.9	76.8	0	0	0	0	0
CCc1cccc(NC(=O)COC(=O)c2c(C)nn(-c3ccccc3)c2C)c1	0	0	-	-	-	-	-	-	-	-	-
CCCC(C)C(=O)Nc1ccc(Cl)cc1Cl (centres undefined)	0	0	0	0	0	0	-	-	-	-	-
CC(C)CNC(=O)c1cccc(C(=O)NCC(C)C)c1	0	0	0	0	0	0	-	-	-	-	-
Cn1cccc1/C=C1\SC(=Nc2ccc(O)cc2)NC1=O	0	0	0	0	0	0	-	-	-	-	-
CCCCn1c(SCC(=O)c2ccc(OC)cc2OC)nc2cc(S(N)(=O)=O)ccc21	0	0	0	0	0	0	-	-	-	-	-
O=C(Nc1ncc([N+](=O)[O-])s1)c1cccs1	0	0	0	96.2	99.2	97.2	96.3	98.1	102.6	98.2	97.6
Cc1ccc(C)c(C(O)c2ncc(-c3ccccc3)[nH]2)c1 (centres undefined)	0	0	-	-	-	-	-	-	-	-	-
SMILES	SENP1 FRET inh	SENP8 block-1	Platelet DG rel	SENP8 block-2	SENP7 block	SENP6 block	SENP8 conf	SENP6 confirm	SENP7 conf	Casp3 SENP sel	Luc interf
CC(/C=N/Nc1nnc2c(n1)[nH]c1ccccc12)=C\c1ccco1	0	0	0	0	83	0	0	0	0	0	0
CC(C)n1cc(/C=N/Nc2ccc(C(=O)O)cc2)c2ccccc21	0	0	0	80	61	82	90	89	96	61	55
Cc1ccc(Cl)c(N/C=C/C(=O)c2ccccc2)c1	0	0	0	0	71	77	0	60	79	50	0
C/C(=N\NC(=O)c1cccc(Cl)c1)C1C(=O)c2ccccc2C1=O	0	0	0	92	74	97	0	97	101	88	81
O=C(Nc1ccc(Cl)cc1Cl)c1ccc(Br)o1	0	0	0	55	0	69	0	0	0	0	0
Cc1ccc(C(=O)/C=C/c2cn(CN3CCN(C)CC3)c3ccccc23)cc1	0	0	0	0	0	0	-	-	-	-	-
O=C(O)c1cccc2c1C(=O)c1ccc(Cl)cc1S2(=O)=O	0	0	-	0	0	0	-	-	-	-	-
Clc1ccc2nc(N3CCCCC3)sc2c1	0	0	0	88	90	97	78	84	89	82	0
O=C(Cn1cnc2c(nnn2-c2ccc(F)cc2)c1=O)NCC1CCCO1 (centres undefined)	0	0	0	0	0	0	-	-	-	-	-
Cc1ccc(S(=O)(=O)N(C)C)cc1NC(=O)CN1C(=O)NC2(CCc3ccccc32)C1=O (centres undefined)	0	0	-	-	-	-	-	-	-	-	-
Cc1cccc(C(=O)Nc2ccc3ccccc3c2)c1	0	0	0	73.4	74.9	83.0	74.0	75.9	93.9	57.9	0
Oc1ccc(/C=N/Nc2cc(N3CCCC3)nc(N3CCCC3)n2)cc1	0	0	0	0	78	0	0	61	79	0	0
Cc1ccc(C(=O)Nc2ccc(NC(=O)c3ccc(C)o3)cc2)o1	0	0	0	0	0	0	-	-	-	-	-
CN(C)S(=O)(=O)c1ccc(NCC2COc3ccccc3O2)c([N+](=O)[O-])c1 (centres undefined)	0	0	0	0	0	0	-	-	-	-	-
O=C(N/N=C/c1ccccc1C(F)(F)F)c1ccc2nc[nH]c2c1	0	0	0	0	0	0	-	-	-	-	-
Cc1ccc(NC(=O)N2CCc3ccccc32)cc1C	0	0	0	82	92	90	91	91	99	88	81
N#Cc1ccccc1CSc1ccc(-c2nc3ccccc3[nH]2)cn1	0	0	0	0	0	64	67	63	80	0	53
